Measured values: ChEMBL document CHEMBL1143331, “The synthesis and structure-activity relationship of substituted N-phenyl anthranilic acid analogs as amyloid aggregation inhibitors” (Bioorg Med Chem Lett, 2009)
The source made the active and inactive calls. The rule behind the calls is not given here.

Legend:
[1] = Inhibition of amyloid beta (1 to 40) aggregation by beta amyloid self seeding thioflavin T assay
Procedure, shortened: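 Compound was incubated with 30 μM Aβ(1-40) in 50 mM NaPi, 150 mM NaCl, 1 M urea, 0.02% w/v NaN3, pH 7.5. Thioflavin T at 5 µM was added after fibril formation, and fluorescence was read as β-sheet fibril content. IC50 came from eight concentrations by logit transformation of the titration curves. Values are the mean of two separate experiments.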

[2] = Inhibition of amyloid beta (1 to 40) aggregation by beta amyloid self seeding radioassay
Procedure, shortened: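 Aβ(1-40) at 30 μM unlabeled, plus a tracer amount of 125I-Aβ(1-40), incubated with compound in 50 mM NaPi, 150 mM NaCl, 1 M urea, 0.02% w/v NaN3, pH 7.5. Radiolabeled fibrils retained on a 0.2 µm filter were measured. Eight compound concentrations were tested, and IC50 was taken by logit transformation of the titration curves. Values are the average of two separate experiments.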

Mus musculus [3] = assay: Reduction in mean senile plaque area in Tg2576 mouse overexpressing human betaAPP695SWE at 200 mg/kg/day, po administered with chow; assay type: functional; set-up: scale not given: the % may be the effect or the level left
[4] = Inhibition of amyloid beta (1 to 40) aggregation assessed as appearance of smaller fragmented amyloid beta species at 50 uM by atomic force microscopy study
Mus musculus [5] = assay: Reduction in senile plaque load in Tg2576 mouse overexpressing human betaAPP695SWE at 200 mg/kg/day, po administered with chow for 7 months; assay type: functional; set-up: scale not given: the % may be the effect or the level left
Mus musculus [6] = assay: Reduction in mean senile plaque area in Tg2576 mouse overexpressing human betaAPP695SWE at 60 mg/kg/day, po administered with chow; assay type: functional; set-up: scale not given: the % may be the effect or the level left
Mus musculus [7] = assay: Reduction in senile plaque load in Tg2576 mouse overexpressing human betaAPP695SWE at 60 mg/kg/day, po administered with chow for 3 months; assay type: functional; set-up: scale not given: the % may be the effect or the level left
Mus musculus [8] = assay: Reduction in senile plaque load in Tg2576 mouse overexpressing human betaAPP695SWE at 60 mg/kg/day, po administered with chow for 7 months; assay type: functional; set-up: scale not given: the % may be the effect or the level left

SMILES	IC50 [1] [nM]	IC50 [2] [µM]	further results
COc1ccc(CCCc2ccc(Nc3cc(F)ccc3C(=O)O)cc2)cc1	9000	14	
O=C(O)c1ccccc1Nc1ccc(CCCc2ccc(Cl)cc2Cl)cc1	2000	2	
O=C(O)c1ccccc1Nc1ccc(CCc2ccc(Cl)cc2)cc1	3000	> 100	
O=C(O)c1cc([N+](=O)[O-])ccc1Nc1ccc(CCc2ccc(F)c(F)c2)cc1	4000	41	
O=C(O)c1ccccc1Nc1ccc(CCc2ccc(Cl)c(Cl)c2)cc1	2000	> 100	Activity (Mus musculus [3]): 2.1%; Activity [4]: Active; Activity (Mus musculus [5]): 44%
O=C(O)c1cccc(C(F)(F)F)c1Nc1ccc(CCc2ccc(Cl)c(Cl)c2)cc1	30000	> 100	
O=C(O)c1cc([N+](=O)[O-])ccc1Nc1ccc(CCc2cccc(Cl)c2)cc1	300	33	
O=C(O)c1ccccc1Nc1ccc(CCc2ccccc2Cl)cc1	5000	> 100	
O=C(O)c1ccccc1Nc1ccc(CCc2ccc(F)c(C(F)(F)F)c2)cc1	2000	> 100	
Cc1ccc(CCCc2ccc(Nc3ccccc3C(=O)O)cc2)cc1C	3000	6	
COC(=O)c1ccc(Nc2ccc(CCc3ccc(Cl)c(Cl)c3)cc2)cc1	> 100000	> 100	
O=C(O)c1cc(F)ccc1Nc1ccc(CCCc2ccc(Cl)c(Cl)c2)cc1	1000	86	
CCN(CC)c1ccc(CCCc2ccc(Nc3ccccc3C(=O)O)cc2)cc1	1000	3	
Cc1ccc(Nc2ccc(CCCc3ccc(C)c(C)c3)cc2)c(C(=O)O)c1	3000	16	
O=C(O)c1cc([N+](=O)[O-])ccc1Nc1ccc(CCc2ccccc2)cc1	1500	70	
O=C(O)c1cc(Nc2ccc(CCc3ccc(Cl)c(Cl)c3)cc2)ccc1C(F)(F)F	35000	> 100	
O=C(O)c1cc([N+](=O)[O-])ccc1Nc1ccc(CCc2ccccc2Cl)cc1	500	3	
COc1ccc(CCCc2ccc(Nc3ccccc3C(=O)O)cc2)cc1	17000	30	
O=C(O)c1cc(Nc2ccc(CCc3ccc(Cl)c(Cl)c3)cc2)ccc1F	3000	> 100	
Cc1ccc(CCCc2ccc(Nc3ccccc3C(=O)O)cc2)cc1	1000	9	
O=C(O)c1cc([N+](=O)[O-])ccc1Nc1ccc(CCN2CCC3CCCCC3C2)cc1 (stereo not given)	1000	5	

SMILES	IC50 [1] [nM]	IC50 [2] [µM]	further results
CCCCN(CCCC)c1ccc(CCc2ccc(Nc3ccc([N+](=O)[O-])cc3C(=O)O)cc2)cc1	1000	15	
O=C(O)c1ccccc1Nc1ccc(CCCc2cccc(Cl)c2)cc1	3000	4	
O=C(O)c1cc([N+](=O)[O-])ccc1Nc1ccc(CCc2ccc(Cl)c(Cl)c2)cc1	500	43	
Cc1ccc(CCc2ccc(Nc3ccccc3C(=O)O)cc2)cc1C	10000	> 100	
O=C(O)c1ccccc1Nc1ccc(CCCc2cccc(Br)c2)cc1	3000	2	
O=C(O)c1ccccc1Nc1ccc(CCc2ccc(F)c(F)c2)cc1	2000	> 100	
O=C(O)c1cc([N+](=O)[O-])ccc1Nc1ccc(CCc2ccc(F)c(C(F)(F)F)c2)cc1	800	3	
O=C(O)c1ccccc1Nc1ccc(CCCc2ccccc2Cl)cc1	2000	6	
O=C(O)c1ccccc1Nc1ccc(CCc2cc(Cl)cc(Cl)c2)cc1	15000	> 100	
O=C(O)c1ccccc1Nc1ccc(CCc2cccc(Cl)c2)cc1	19000	> 100	
O=C(O)c1c(Nc2ccc(CCc3ccc(Cl)c(Cl)c3)cc2)cccc1C(F)(F)F	100	70	
CCN(CC)c1ccc(Nc2ccc(CCc3ccc(Cl)c(Cl)c3)cc2)c(C(=O)O)c1	53000	> 100	
O=C(O)c1ccccc1Nc1ccc(CCCc2ccccc2)cc1	5000	14	
COc1ccc(CCCc2ccc(Nc3ccc(F)cc3C(=O)O)cc2)cc1	10000	14	
O=C(O)c1ccccc1Nc1ccc(CCc2ccccc2)cc1	10000	60	
O=C(O)c1cc([N+](=O)[O-])ccc1Nc1ccc(CCc2ccc(Cl)cc2Cl)cc1	4000	17	
O=C(O)c1ccccc1Nc1ccc(CCc2ccc(Cl)cc2Cl)cc1	51000	> 100	
O=C(O)c1cccnc1Nc1ccc(CCc2ccc(Cl)c(Cl)c2)cc1	2000	7	
Cc1ccc(CCCc2ccc(Nc3cc(F)ccc3C(=O)O)cc2)cc1C	5400	12	
Cc1ccc(Nc2ccc(CCCc3ccc(Cl)c(Cl)c3)cc2)c(C(=O)O)c1	> 100000	> 100	
Cc1ccc(Nc2ccc(CCc3ccc(Cl)c(Cl)c3)cc2)c(C(=O)O)c1	2000	> 100	

SMILES	IC50 [1] [nM]	IC50 [2] [µM]	further results
O=C(O)c1ccccc1Nc1ccc(CCCc2ccc(Cl)c(Cl)c2)cc1	1000	25	Activity (Mus musculus [6]): 2.6%; Activity (Mus musculus [7]): 45%; Activity (Mus musculus [8]): 47%
O=C(O)c1ccccc1Nc1ccc(CCCc2ccc(F)c(F)c2)cc1	5000	8	
O=C(O)c1ccccc1Nc1ccc(CCCc2cc(Cl)cc(Cl)c2)cc1	3000	3	
Cc1ccc(CCc2ccc(Nc3ccc([N+](=O)[O-])cc3C(=O)O)cc2)cc1C	2000	12	
O=C(O)c1ccccc1Nc1ccc(CCc2cccc(F)c2)cc1	70000	> 100	
Cc1ccc(CCCc2ccc(Nc3ncccc3C(=O)O)cc2)cc1C	9000	14	
O=C(O)c1cc([N+](=O)[O-])ccc1Nc1ccc(CCCc2ccc(Cl)c(Cl)c2)cc1	1000	> 100	
Cc1ccc(CCCc2ccc(Nc3ccc([N+](=O)[O-])cc3C(=O)O)cc2)cc1C	6000	14	
O=C(O)c1ccc(Nc2ccc(CCc3ccc(Cl)c(Cl)c3)cc2)cc1	10000	> 100	
Cc1ccc(CCc2ccc(Nc3ccccc3C(=O)O)cc2)cc1Cl	1000	88	
O=C(O)c1cc([N+](=O)[O-])ccc1Nc1ccc(CCc2ccc(Cl)c(C(F)(F)F)c2)cc1	1000	16	
O=C(O)c1cccnc1Nc1ccc(CCCc2ccc(Cl)c(Cl)c2)cc1	5000	60	
O=C(O)c1cc([N+](=O)[O-])ccc1Nc1ccc(CCc2ccc(Cl)cc2)cc1	400	15	
O=C(O)c1cccc(Nc2ccc(CCc3ccc(Cl)c(Cl)c3)cc2)c1	10000	> 100	
COc1ccc(CCc2ccc(Nc3ccccc3C(=O)O)cc2)cc1	> 100000	> 100	
O=C(O)c1ccccc1Nc1ccc(CCCc2ccc(Cl)cc2)cc1	2000	3	
O=C(O)c1ccc(C(F)(F)F)cc1Nc1ccc(CCc2ccc(Cl)c(Cl)c2)cc1	4000	27	
O=C(O)c1ccccc1Nc1ccc(CCN2CCC3CCCCC3C2)cc1 (stereo not given)	1000	> 100	
Cc1ccc(CCCc2ccc(Nc3ccc(F)cc3C(=O)O)cc2)cc1C	1000	> 100	
O=C(O)c1ccccc1Nc1ccc(CCCc2ccc(F)c(C(F)(F)F)c2)cc1	3000	5	
